Test results published in ChEMBL document CHEMBL1121917, “Structure--activity relationships in a broad-spectrum anthelmintic series. Acid chloride phenylhydrazones. 1. Aryl substitutions and chloride variations” (1981).

Columns and labels:
Canis familiaris [1] = organism: Canis familiaris; assay: percent reduction in Toxascaris eggs per gram, after oral treatment of 50 mg/dog dose of compound in a single treatment; assay type: functional, Canis lupus familiaris, Egg
Summary of the method: (§1)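 Dogs naturally infected with Toxascaris leonina were experimentally infected with mixed Ancylostoma caninum and Uncinaria stenocephala larvae. Finely ground compound was given orally in gelatin capsules. Three egg count determinations were made before and three after treatment in each experiment.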

Ovis aries [2] = assay: Percent reduction in Oesophagostomum eggs per gram, after treatment with 100 mg/kg dose of compound perorally in sheep; assay type: functional, Egg; conditions: route oral
Summary of the method: (§2)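 Naturally parasitized lambs were dosed orally at the stated mg/kg. Dosing was either as a suspension of finely ground compound by stomach tube, or as ground compound weighed into gelatin capsules and given by balling gun. Activity was scored by the clinical test method: the decrease in posttreatment helminth eggs per gram.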

Canis familiaris [3] = organism: Canis familiaris; assay: percent reduction in Uncinaria eggs per gram, after oral treatment of 100 mg/dog dose of compound in a single treatment; assay type: functional, Canis lupus familiaris, Egg
Ovis aries [4] = assay: Percent reduction in Nematodirus eggs per gram, after treatment with 400 mg/kg dose of compound perorally in sheep; assay type: functional, Egg; conditions: route oral; summary of the method: as §2
Ovis aries [5] = assay: Percent reduction in Trichuris eggs per gram, after treatment with 300 mg/kg dose of compound perorally in sheep; assay type: functional, Egg; conditions: route oral
Ovis aries [6] = assay: Percent reduction in Trichuris eggs per gram, after treatment with 100 mg/kg dose of compound perorally in sheep; assay type: functional, Egg; conditions: route oral
Summary of the method: (§3)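 Naturally parasitized lambs, dosed orally either with a suspension by stomach tube or with finely ground compound in gelatin capsules by balling gun. Activity was scored by the clinical test method, meaning a significant fall in helminth egg counts after treatment.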

Ovis aries [7] = assay: Percent reduction in Ostertagia eggs per gram, after treatment with 300 mg/kg dose of compound perorally in sheep; assay type: functional, Egg; conditions: route oral; summary of the method: as §3
Ovis aries [8] = assay: Percent reduction in Strongyloides eggs per gram, after treatment with 100 mg/kg dose of compound perorally in sheep; assay type: functional, Egg; conditions: route oral; summary of the method: as §3
Canis familiaris [9] = organism: Canis familiaris; assay: percent reduction in Uncinaria eggs per gram, after oral treatment of 150 mg/dog dose of compound in a single treatment; assay type: functional, Canis lupus familiaris, Egg
Ovis aries [10] = assay: Percent reduction in Trichostrongylus eggs per gram, after treatment with 400 mg/kg dose of compound perorally in sheep; assay type: functional, Egg; conditions: route oral; summary of the method: as §3
Ovis aries [11] = assay: Percent reduction in Trichostrongylus eggs per gram, after treatment with 300 mg/kg dose of compound perorally in sheep; assay type: functional, Egg; conditions: route oral
Ovis aries [12] = assay: Percent reduction in Moniezia eggs per gram, after treatment with 400 mg/kg dose of compound perorally in sheep; assay type: functional, Egg; conditions: route oral; summary of the method: as §2
Ovis aries [13] = assay: Percent reduction in Strongyloides eggs per gram, after treatment with 400 mg/kg dose of compound perorally in sheep; assay type: functional, Egg; conditions: route oral; summary of the method: as §3
Mus musculus [14] = organism: Mus musculus; assay: Percent clearance of Nematospiroides dubius from mouse after oral treatment of 1.875 mg/mouse/day; assay type: functional
Summary of the method: (§4)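 Mice naturally carrying Syphacia obvelata were experimentally infected with Nematospiroides dubius and Hymenolepis nana, then grouped after a 2-week prepatency. Finely ground compound was suspended in aqueous 0.10% carboxymethylcellulose, 0.04% polysorbate 80 and 0.0042% polyparaben, and 0.1 mL was given orally by cannula once daily for 4 days to five mice. Necropsy followed 2 days later, scoring presence or absence of each parasite. Control clearance was subtracted from the treated clearance.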

Canis familiaris [15] = organism: Canis familiaris; assay: percent reduction in Uncinaria eggs per gram, after oral treatment of 50 mg/dog dose of compound in a single treatment; assay type: functional, Canis lupus familiaris, Egg; summary of the method: as §1
Ovis aries [16] = assay: Percent reduction in Haemonchus eggs per gram, after treatment with 400 mg/kg dose of compound perorally in sheep; assay type: functional, Egg; conditions: route oral; summary of the method: as §2
Ovis aries [17] = assay: Percent reduction in Trichuris eggs per gram, after treatment with 400 mg/kg dose of compound perorally in sheep; assay type: functional, Egg; conditions: route oral; summary of the method: as §3
Ovis aries [18] = assay: Percent reduction in Trichostrongylus eggs per gram, after treatment with 100 mg/kg dose of compound perorally in sheep; assay type: functional, Egg; conditions: route oral; summary of the method: as §3
Ovis aries [19] = assay: Percent reduction in Cooperia eggs per gram, after treatment with 400 mg/kg dose of compound perorally in sheep; assay type: functional, Egg; conditions: route oral
Summary of the method: (§5)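 Naturally parasitized lambs received compound orally, either as the aqueous suspension by stomach tube or as finely ground powder in gelatin capsules by balling gun. Activity was judged by the clinical test method, as a significant decrease in posttreatment helminth egg counts.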

Canis familiaris [20] = organism: Canis familiaris; assay: percent reduction in Toxascaris eggs per gram, after oral treatment of 150 mg/dog dose of compound in a single treatment; assay type: functional, Canis lupus familiaris, Egg
Ovis aries [21] = assay: Percent reduction in Ostertagia eggs per gram, after treatment with 100 mg/kg dose of compound perorally in sheep; assay type: functional, Egg; conditions: route oral; summary of the method: as §2
Ovis aries [22] = assay: Percent reduction in Nematodirus eggs per gram, after treatment with 300 mg/kg dose of compound perorally in sheep; assay type: functional, Egg; conditions: route oral; summary of the method: as §2
Mus musculus [23] = organism: Mus musculus; assay: Percent clearance of Syphacaia obvelata from mouse after oral treatment of 1.87 mg/mouse/day; assay type: functional; summary of the method: as §4
Canis familiaris [24] = organism: Canis familiaris; assay: percent reduction in Ancylostoma eggs per gram, after oral treatment of 50 mg/dog dose of compound in a single treatment; assay type: functional, Canis lupus familiaris, Egg
Canis familiaris [25] = organism: Canis familiaris; assay: percent reduction in Ancylostoma eggs per gram, after oral treatment of 150 mg/dog dose of compound in a single treatment; assay type: functional, Canis lupus familiaris, Egg
Ovis aries [26] = assay: Percent reduction in Nematodirus eggs per gram, after treatment with 100 mg/kg dose of compound perorally in sheep; assay type: functional, Egg; conditions: route oral; summary of the method: as §2
Canis familiaris [27] = organism: Canis familiaris; assay: percent reduction in Ancylostoma eggs per gram, after oral treatment of 100 mg/dog dose of compound in a single treatment; assay type: functional, Canis lupus familiaris, Egg; summary of the method: as §1
Ovis aries [28] = assay: Percent reduction in Haemonchus eggs per gram, after treatment with 100 mg/kg dose of compound perorally in sheep; assay type: functional, Egg; conditions: route oral; summary of the method: as §5
Ovis aries [29] = assay: Percent reduction in Strongyloides eggs per gram, after treatment with 300 mg/kg dose of compound perorally in sheep; assay type: functional, Egg; conditions: route oral; summary of the method: as §3
Ovis aries [30] = assay: Percent reduction in Ostertagia eggs per gram, after treatment with 400 mg/kg dose of compound perorally in sheep; assay type: functional, Egg; conditions: route oral; summary of the method: as §3
Ovis aries [31] = assay: Percent reduction in Oesophagostomum eggs per gram, after treatment with 400 mg/kg dose of compound perorally in sheep; assay type: functional, Egg; conditions: route oral; summary of the method: as §2
Ovis aries [32] = assay: Percent reduction in Haemonchus eggs per gram, after treatment with 300 mg/kg dose of compound perorally in sheep; assay type: functional, Egg; conditions: route oral; summary of the method: as §2

CSc1ccc(/C(Cl)=N/Nc2ccccc2)cc1
Reduction (Canis familiaris [1]): 69% | Reduction (Ovis aries [2]): 100% | Reduction (Canis familiaris [3]): 99% | Reduction (Ovis aries [4]): 100% | Reduction (Ovis aries [5]): 73% | Reduction (Ovis aries [6]): 25% | Reduction (Ovis aries [7]): 100% | Reduction (Ovis aries [8]): 100% | Reduction (Canis familiaris [9]): 91% | Reduction (Ovis aries [10]): 100% | Reduction (Ovis aries [11]): 100% | Reduction (Ovis aries [12]): 100% | Reduction (Ovis aries [13]): 100% | Parasite_Clearance (Mus musculus [14]): 100% | Reduction (Canis familiaris [15]): 86% | Reduction (Ovis aries [16]): 100% | Reduction (Ovis aries [17]): 38% | Reduction (Ovis aries [18]): 98% | Reduction (Ovis aries [19]): 100% | Reduction (Canis familiaris [20]): 100% | Reduction (Ovis aries [21]): 98% | Reduction (Ovis aries [22]): 100% | Parasite_Clearance (Mus musculus [23]): 100% | Reduction (Canis familiaris [24]): 91% | Reduction (Canis familiaris [25]): 84% | Reduction (Ovis aries [26]): 100% | Reduction (Canis familiaris [27]): 94% | Reduction (Ovis aries [28]): 98% | Reduction (Ovis aries [29]): 100% | Reduction (Ovis aries [30]): 100% | Reduction (Ovis aries [31]): 100% | Reduction (Ovis aries [32]): 100%
